The text below walks through data of ChEMBL document CHEMBL1126070, “Bisquinolines. 1. N,N-bis(7-chloroquinolin-4-yl)alkanediamines with potential against chloroquine-resistant malaria” (J Med Chem, 1992).

The test system of assay [1] is Plasmodium berghei. In words: In vivo antimalarial activity against Plasmodium berghei infected mice (Mus musculus) at 640 mg/kg; Skin lesions at injection site. The assay is classed as functional, organism-based. More on the design: dose 640 mg/kg. Particulars: Skin of body. The method, boiled down:
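P. berghei (KBG 173) infected male mice, 5 per dose, given a single subcutaneous dose 3 days post-infection. Injection sites examined for skin lesions.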

The test system of assay [2] is Plasmodium berghei. The assay can be described thus: In vivo antimalarial activity against Plasmodium berghei infected mice (Mus musculus) at 160 mg/kg. It counts as functional.
Assay [3] can be described thus: Resistance index was measured as the ratio of IC50 of Plasmodium falciparum W-2 clone / IC50 of P. falciparum D-6 clone. It counts as functional. The method, boiled down:
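P. falciparum clones D-6 (mefloquine-resistant) and W-2 (CQ-, pyrimethamine-, sulfadoxine- and quinine-resistant) were tested in parallel. Compounds were dissolved in DMSO and serially diluted in culture medium. Infected erythrocytes at 0.25–0.5% parasitemia were added to a final 1.5% hematocrit. IC50 for each clone came from inhibition of tritiated hypoxanthine uptake, and the index is IC50(W-2)/IC50(D-6).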

The subject of assay [4] is Plasmodium berghei. In words: In vivo antimalarial activity against Plasmodium berghei infected mice (Mus musculus) at 40 mg/kg. The assay is classed as functional.
Assay [5] deals with Plasmodium falciparum. The assay can be described thus: In vitro activity against Plasmodium falciparum W-2. It counts as functional, organism-based. The method, boiled down:
(§1)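 Test compounds dissolved in DMSO and serially diluted in culture medium. Erythrocytes at 0.25 to 0.5% parasitemia added in 96-well microdilution plates to a final hematocrit of 1.5%. Activity indexed by inhibition of [3H]hypoxanthine uptake. IC50 derived from this uptake.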

Assay [6] relates to Plasmodium falciparum. In words: In vitro activity against Plasmodium falciparum D6. The assay is classed as functional, organism-based. The method, boiled down:
as §1

The test system of assay [7] is Plasmodium berghei. In words: In vivo antimalarial activity against Plasmodium berghei infected mice (Mus musculus) at 640 mg/kg; C-1. The assay is classed as functional, organism-based. More on the design: dose 640 mg/kg.
Assay [8] has as its system Plasmodium berghei. The assay can be described thus: In vivo antimalarial activity against Plasmodium berghei infected mice (Mus musculus) at 320 mg/kg.
Assay [9] has as its system Plasmodium berghei. In words: In vivo antimalarial activity against Plasmodium berghei infected mice (Mus musculus) at 640 mg/kg. The assay is classed as functional.

Some results are limits rather than exact numbers.

In general, IC50 refers to the midpoint of a concentration-inhibition curve. As to `Clc1ccc2c(NCCCCCCCCCNc3ccnc4cc(Cl)ccc34)ccnc2c1`, the T-C entry in [1] was “Lesions 15A”; in assay [2], 7.4 days; in assay [4] it was 3.1 days. In assay [3], the Resistance index came to 0.8. Besides, the IC50 in [5] was determined as 2.3 nM; in assay [6] it was 3 nM.
In the case of `Clc1ccc2c(NCCCCCCCNc3ccnc4cc(Cl)ccc34)ccnc2c1`, the T-C amounted to 7.2 days in assay [2] and 2.6 days in assay [4]. Moreover, the Resistance index in assay [3] is 2.3. In addition, the half-maximal inhibitory concentration (IC50) is 4.3 nM in assay [5] and 1.9 nM in assay [6].
On to `Clc1ccc2c(NCCCCCCCCNc3ccnc4cc(Cl)ccc34)ccnc2c1`, for which the T-C was 1 days in assay [2], “Curative-1” in assay [7] and -0.2 days in assay [4]. Further, the Resistance index in [3] is 0.6. Besides, the IC50 in assay [5] turned out to be 3.1 nM; in assay [6], 5.6 nM.
Consider `Clc1ccc2c(NC3CCCCC3Nc3ccnc4cc(Cl)ccc34)ccnc2c1` (configuration not stated), for which the figures for the T-C in assay [2], in assay [8] and in assay [4] were above 60 days, above 60 days and 8.5 days, respectively. Further, the Resistance index in [3] was found to be 1.4. Besides, the half-inhibitory concentration (IC50) in [5] was determined as 1.4 nM; in assay [6] it was 1 nM.
On to `Clc1ccc2c(NCCNc3ccnc4cc(Cl)ccc34)ccnc2c1`, for which the T-C in [9] was 1.4 days; in assay [2], 0.4 days; in [4] it was 0 days. Moreover, the Resistance index in [3] was 1.6. In addition, the IC50 worked out at 27 nM in assay [5] and 17 nM in [6].
Regarding `Clc1ccc2c(NCCCCCCCCCCCCNc3ccnc4cc(Cl)ccc34)ccnc2c1`, the T-C in assay [9] was 0 days; in assay [2], -0.2 days; in assay [4], 0 days. In addition, the Resistance index in assay [3] worked out at 0.5. The IC50 in assay [5] was 31 nM; in assay [6] it was 60 nM.
Turning to `Clc1ccc2c(NCCCCCCNc3ccnc4cc(Cl)ccc34)ccnc2c1`, the T-C is above 60 days in [9], 3.9 days in assay [2] and 0.4 days in assay [4]. Further, the Resistance index in assay [3] was 1.1. Moreover, the results for the concentration for half-maximal inhibition (IC50) in assay [5] and in assay [6] were 23 nM and 21 nM, respectively.
For the compound `Clc1ccc2c(NCCCCCCCCCCNc3ccnc4cc(Cl)ccc34)ccnc2c1`, the T-C was determined as 0.6 days in [9], 0.2 days in assay [2] and 0.2 days in assay [4]. Besides, the Resistance index in assay [3] came to 0.6. For the same compound, the values for the half-inhibitory concentration (IC50) in assay [5] and in [6] were 3.4 nM and 5.7 nM, respectively.
With `CCN(CC)CCCC(C)Nc1ccnc2cc(Cl)ccc12` (configuration not stated) [CHLOROQUINE], the T-C in [9] and in [2] was above 60 days each time.
`CC(CNc1ccnc2cc(Cl)ccc12)Nc1ccnc2cc(Cl)ccc12` (configuration not stated): the T-C in [9] was above 60 days; in assay [2] it was 5.7 days; in assay [4], 3.4 days. The Resistance index in assay [3] is 1.1. Further, the IC50 in [5] stood at 3.9 nM; in assay [6] it was 3.5 nM.
Turning to `Clc1ccc2c(N3CCN(CCCN4CCN(c5ccnc6cc(Cl)ccc56)CC4)CC3)ccnc2c1` [PIPERAQUINE], the Resistance index in assay [3] stood at 1.9. In addition, the results for the IC50 in [5] and in [6] were 16 nM and 8.3 nM, respectively.
On to `Clc1ccc2c(NCCCCCNc3ccnc4cc(Cl)ccc34)ccnc2c1`, for which the T-C was above 60 days in assay [9], 5.1 days in assay [2] and 1 days in [4]. Moreover, the Resistance index in [3] was 1.5. Further, the IC50 in assay [5] came out at 3.8 nM; in assay [6] it was 2.5 nM.
As for `CC(CCCNc1ccnc2cc(Cl)ccc12)CNc1ccnc2cc(Cl)ccc12` (configuration not stated), the T-C was above 60 days in assay [9], 3.6 days in assay [2] and 1.2 days in assay [4]. For the same compound, the Resistance index in assay [3] turned out to be 1.1. In addition, the half-inhibitory concentration (IC50) in assay [5] amounted to 3 nM; in assay [6], 2.7 nM.
Regarding `Clc1ccc2c(NCCCNc3ccnc4cc(Cl)ccc34)ccnc2c1`, the figures for the T-C in [9], in [2] and in assay [4] were 1.2 days, 0.4 days and 0.2 days, respectively. The Resistance index in assay [3] amounted to 5.5. The IC50 in assay [5] worked out at 83 nM; in assay [6] it was 15 nM.
Regarding `Clc1ccc2c(NCCCCNc3ccnc4cc(Cl)ccc34)ccnc2c1`, the results for the T-C in [9], in assay [2] and in [4] were 5.6 days, 2.3 days and 0.5 days, respectively. The Resistance index in assay [3] was 0.2. In addition, the concentration for half-maximal inhibition (IC50) turned out to be 81 nM in [5] and 390 nM in assay [6].
